Source: ChEMBL document CHEMBL2311478, “Macrolactonolides: a novel class of anti-inflammatory compounds” (Bioorg Med Chem, 2013)
Converted amounts (≈) assume the structure as drawn. The source made the active and inactive calls. The calls are words filed in the database; no cut-off is given here.

Assays:
[1] = Drug uptake in mouse J774A1 cells at 10 uM after 3 hrs by LC-MS/MS method; type: ADME, cell-based; conditions: j774.a1, 3 h
Procedure, shortened: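 Uptake in J774A.1 macrophages seeded two days before at 2 × 10^5 cells/well. Cells were exposed to 10 µM compound for 3 h in DMEM/25 mM Hepes without supplements, washed with ice-cold PBS and lysed in 0.5% Triton X-100. Lysate was measured by LC–MS/MS, using a cell volume of 1.68 µL per 10^6 cells. Result is the I/E ratio, with E taken as 10 µM.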

PBMC [2] = experiment: Antiinflammatory activity in human PBMC assessed as inhibition of LPS-induced IL-8 production after 6 hrs; type: functional, cell-based
Procedure, shortened: (§1)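 Thawed cryopreserved human PBMCs were preincubated 1 h at 37 °C, 5% CO2, then exposed to test compound for 1 h before LPS, anti-CD3 or PHA stimulation. Supernatants were collected at 6, 24 or 48 h according to each cytokine's peak, and cytokines quantified by Luminex multiplex bead assay. 10-point titration starting at 20 µM, in duplicate, with constant DMSO. Parallel Alamar Blue cytotoxicity check under 48 h PHA.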

Rattus norvegicus [3] = experiment: Antiinflammatory activity against ovalbumin-induced airway allergic Brown-Norway rat model assessed as decrease of eosinophil peroxidase activity in bronchoalveolar lavage fluid at 32 mg/kg administered intranasally as dry powder measured on day 29 after ovalbumin challenge; type: functional, Lung; design: scale not given: the % may be the effect or the level left
PBMC [4] = experiment: Antiinflammatory activity in human PBMC assessed as inhibition of anti-CD3-induced IL-12p70 production after 48 hrs; type: functional, cell-based; procedure, shortened: as §1
[5] = Ratio of drug AUC lung to blood in Balb/c mouse at 2 mg/kg, administered intranasally; conditions: lung and blood, inhaled or intranasal
PBMC [6] = experiment: Antiinflammatory activity in human PBMC assessed as inhibition of PHA-induced IP-10 production after 24 hrs; type: functional, cell-based; procedure, shortened: as §1
[7] = Half life in Balb/c mouse blood at 2 mg/kg, administered intranasally; type: ADME, organism-based; design: dose 2 mg/kg; conditions: whole blood, inhaled or intranasal
Procedure, shortened: (§2)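 Male Balb/c mice (21–25 g) dosed intranasally with freshly prepared formulation in 1% DMSO plus 0.125% CMC. Terminal bleeding and lung collection from 5 min to 72 h. K2EDTA blood taken as blood aliquots or spun for plasma. Lung homogenised 1:5 in water. Samples were protein-precipitated with acetonitrile/methanol (2:1) plus roxithromycin internal standard and quantified by LC–MS/MS. LLOQ 0.5 ng/mL (blood/plasma) and 2.5 ng/mL (lung).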

PBMC [8] = experiment: Antiinflammatory activity in human PBMC assessed as inhibition of PHA-induced MIP1alpha production after 6 hrs; type: functional, cell-based; procedure, shortened: as §1
Haemophilus influenzae = experiment: Antibacterial activity against Haemophilus influenzae ATTC 49247 by broth microdilution method; type: functional
Procedure, shortened: (§3)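 CLSI broth microdilution with double dilutions in 96-well plates. For streptococci, 5% horse serum replaced lysed blood in the medium. Inocula were grown on Columbia agar with 5% sheep blood for streptococci, Mueller–Hinton chocolate agar for H. influenzae, and Mueller–Hinton agar for staphylococci. Read-out is MIC in mg/L.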

[9] = Tmax in Balb/c mouse lung at 2 mg/kg, administered intranasally; type: ADME, organism-based; design: dose 2 mg/kg; conditions: inhaled or intranasal; procedure, shortened: as §2
PBMC [10] = experiment: Antiinflammatory activity in human PBMC assessed as inhibition of PHA-induced IL-1beta production after 6 hrs; type: functional, cell-based; procedure, shortened: as §1
PBMC [11] = experiment: Antiinflammatory activity in human PBMC assessed as inhibition of PHA-induced IFNgamma production after 24 hrs; type: functional, cell-based; procedure, shortened: as §1
Staphylococcus aureus = experiment: Antibacterial activity against inducible-resistant to macrolide, licosamide and streptogramin Staphylococcus aureus 90265/97 by broth microdilution method; type: functional
Procedure, shortened: (§4)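 MICs by CLSI broth microdilution with double dilutions, except that Streptococcus medium used 5% horse serum in place of lysed blood. Bacteria were pre-grown on Columbia agar with 5% sheep blood (streptococci) or Mueller–Hinton agar (staphylococci).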

PBMC [12] = experiment: Antiinflammatory activity in human PBMC assessed as inhibition of PHA-induced IL-5 production after 48 hrs; type: functional, cell-based; procedure, shortened: as §1
PBMC [13] = experiment: Antiinflammatory activity in human PBMC assessed as inhibition of anti-CD3-induced TNFalpha production after 48 hrs; type: functional, cell-based; procedure, shortened: as §1
PBMC [14] = experiment: cells; type: functional, cell-based; conditions: Homo sapiens, 48 h
Escherichia coli = experiment: Antibacterial activity against Escherichia coli ATCC 25922 by broth microdilution method; type: functional; procedure, shortened: as §3
PBMC [15] = experiment: Antiinflammatory activity in human PBMC assessed as inhibition of anti-CD3-induced IL-1beta production after 48 hrs; type: functional, cell-based; procedure, shortened: as §1
PBMC [16] = experiment: Antiinflammatory activity in human PBMC assessed as inhibition of LPS-induced MIP1alpha production after 6 hrs; type: functional, cell-based; procedure, shortened: as §1
Rattus norvegicus [17] = experiment: Antiinflammatory activity against ovalbumin-induced airway allergic Brown-Norway rat model assessed as decrease of macrophages in bronchoalveolar lavage fluid at 32 mg/kg administered intranasally as dry powder measured on day 29 after ovalbumin challenge; type: functional, organism-based; design: dose 32 mg/kg; conditions: Lung
Procedure, shortened: (§5)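 Brown-Norway rats sensitised by OVA injection on day 1, boosted on days 14 and 20. Treatment with 32 mg/kg or air control on day 27, followed 1 h later by 60 min OVA inhalation challenge. BAL cells differentiated about 48 h post-challenge (day 29). Comparison was against a sensitised, challenged, untreated group. Mean + SD, n = 10, Dunnett test.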

PBMC [18] = experiment: Antiinflammatory activity in human PBMC assessed as inhibition of PHA-induced TNFalpha production after 6 hrs; type: functional, cell-based; procedure, shortened: as §1
[19] = Cmax in Balb/c mouse blood at 2 mg/kg, administered intranasally; type: ADME, organism-based; design: dose 2 mg/kg, route nasal; conditions: whole blood, inhaled or intranasal; procedure, shortened: as §2
PBMC [20] = experiment: Antiinflammatory activity in human PBMC assessed as inhibition of PHA-induced IL-4 production after 24 hrs; type: functional, cell-based; procedure, shortened: as §1
PBMC [21] = experiment: Antiinflammatory activity in human PBMC assessed as inhibition of PHA-induced IL-8 production after 6 hrs; type: functional, cell-based; procedure, shortened: as §1
[22] = Tmax in Balb/c mouse blood at 2 mg/kg, administered intranasally; type: ADME, organism-based; design: dose 2 mg/kg; conditions: whole blood, inhaled or intranasal; procedure, shortened: as §2
Streptococcus pyogenes [23] = experiment: Antibacterial activity against inducible-resistant to macrolide, licosamide and streptogramin Streptococcus pyogenes Finland 11 by broth microdilution method; type: functional; procedure, shortened: as §4
Streptococcus pyogenes [24] = experiment: Antibacterial activity against efflux mediated macrolide-resistant Streptococcus pyogenes Finland 2 by broth microdilution method; type: functional; procedure, shortened: as §4
Streptococcus pyogenes [25] = experiment: Antibacterial activity against constitutive-resistant to macrolide, licosamide and streptogramin Streptococcus pyogenes 166 GR-Micro by broth microdilution method; type: functional; procedure, shortened: as §4
PBMC [26] = experiment: Antiinflammatory activity in human PBMC assessed as inhibition of PHA-induced IL-6 production after 6 hrs; type: functional, cell-based; procedure, shortened: as §1
Rattus norvegicus [27] = experiment: Antiinflammatory activity against ovalbumin-induced airway allergic Brown-Norway rat model assessed as decrease of neutrophils in bronchoalveolar lavage fluid at 32 mg/kg administered intranasally as dry powder measured on day 29 after ovalbumin challenge; type: functional, organism-based; design: dose 32 mg/kg; procedure, shortened: as §5
PBMC [28] = experiment: Antiinflammatory activity in human PBMC assessed as inhibition of LPS-induced IL-6 production after 6 hrs; type: functional, cell-based; procedure, shortened: as §1
Rattus norvegicus [29] = experiment: Antiinflammatory activity against ovalbumin-induced airway allergic Brown-Norway rat model assessed as decrease of eosinophil peroxidase activity in bronchoalveolar lavage fluid at 11 mg/kg administered intranasally as dry powder measured on day 29 after ovalbumin challenge; type: functional, Lung; design: scale not given: the % may be the effect or the level left
[30] = AUC (0 to infinity) in Balb/c mouse blood at 2 mg/kg, administered intranasally; type: ADME, organism-based; design: time infinity, dose 2 mg/kg, route nasal; conditions: whole blood, inhaled or intranasal; procedure, shortened: as §2
[31] = AUC (0 to infinity) in Balb/c mouse lung at 2 mg/kg, administered intranasally; type: ADME, organism-based; design: time infinity, route nasal, dose 2 mg/kg; conditions: inhaled or intranasal; procedure, shortened: as §2
Streptococcus pyogenes [32] = experiment: Antibacterial activity against erythromycin susceptible Streptococcus pyogenes 3565 by broth microdilution method; type: functional; procedure, shortened: as §3

## CC[C@H]1OC(=O)[C@H](C)[C@@H](O[C@H]2C[C@@](C)(OC)[C@@H](O)[C@H](C)O2)[C@H](C)[C@@H](O[C@@H]2O[C@H](C)C[C@H](N(C)C)[C@H]2O)[C@](C)(O)C[C@@H](C)CN(CCCNC(=O)[C@H]2[C@H](C)C[C@H]3[C@@H]4CCC5=CC(=O)C=C[C@]5(C)[C@@]4(F)[C@@H](O)C[C@@]32C)[C@H](C)[C@@H](O)[C@]1(C)O
[1]
  Drug uptake: Active
PBMC [2]
  EC50: 9000 nM
Rattus norvegicus [3]
  Activity: 50%
PBMC [4]
  EC50: 17 nM
[5]
  lung-to-blood AUC ratio: 53
PBMC [6]
  EC50: > 20000 nM
[7]
  half-life: 54 min
PBMC [8]
  EC50: 2630 nM
Haemophilus influenzae
  MIC: 64 µg/mL (≈ 56.3 µM)
[9]
  Tmax: 4.8 min
PBMC [10]
  EC50: 13800 nM
PBMC [11]
  EC50: 67 nM
Staphylococcus aureus
  MIC: > 64 µg/mL
PBMC [12]
  EC50: 606 nM
PBMC [13]
  EC50: 37 nM
PBMC [14]
  EC50: 110 nM
Escherichia coli
  MIC: > 64 µg/mL
PBMC [15]
  EC50: 30 nM
PBMC [16]
  EC50: 7900 nM
Rattus norvegicus [17]
  Activity: Active
PBMC [18]
  EC50: 1330 nM
[19]
  Cmax: 169 ng/mL
PBMC [20]
  EC50: 210 nM
PBMC [21]
  EC50: 3050 nM
[22]
  Tmax: 15 min
Streptococcus pyogenes [23]
  MIC: 32 µg/mL (≈ 28.2 µM)
Streptococcus pyogenes [24]
  MIC: 32 µg/mL (≈ 28.2 µM)
Streptococcus pyogenes [25]
  MIC: > 64 µg/mL
PBMC [26]
  EC50: 4030 nM
Rattus norvegicus [27]
  Activity: Active
PBMC [28]
  EC50: > 20000 nM
Rattus norvegicus [29]
  Activity: 12%
[30]
  AUC(0-inf): 181 ng·h/mL
[31]
  AUC(0-inf): 9680 ng·h/mL
Streptococcus pyogenes [32]
  MIC: 0.25 µg/mL (≈ 0.22 µM)
